# Measurements as given in article PMC5352984 (Journal of medicinal chemistry, 2017).
# Legend:
# [1] = system: GLP; details: cited from earlier work
# [2] = system: 29 PKMTs, PRMTs, DNMTs, and RNMTs; assay: Selectivity assays against a methyltransferase panel; assay type: biochemical
# How it was run: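 Quenched with 7.5 M guanidine HCl, diluted in 20 mM Tris pH 8.0, FlashPlate counted after 1 h. DOT1L, ASH1L, DNMT3A/3L, DNMT3B/3L: 1 h RT, TCA filter capture, washes, scintillation count. No-compound = 100%, no-enzyme = 0%.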
# [3] = biological target: T1, G9a (Homo sapiens, UniProt Q96KQ7); assay: G9a scintillation proximity methyltransferase assay; assay type: biochemical; details: ratio of IC50 versus compound 14
# T1 sequence (Q96KQ7 1-1210): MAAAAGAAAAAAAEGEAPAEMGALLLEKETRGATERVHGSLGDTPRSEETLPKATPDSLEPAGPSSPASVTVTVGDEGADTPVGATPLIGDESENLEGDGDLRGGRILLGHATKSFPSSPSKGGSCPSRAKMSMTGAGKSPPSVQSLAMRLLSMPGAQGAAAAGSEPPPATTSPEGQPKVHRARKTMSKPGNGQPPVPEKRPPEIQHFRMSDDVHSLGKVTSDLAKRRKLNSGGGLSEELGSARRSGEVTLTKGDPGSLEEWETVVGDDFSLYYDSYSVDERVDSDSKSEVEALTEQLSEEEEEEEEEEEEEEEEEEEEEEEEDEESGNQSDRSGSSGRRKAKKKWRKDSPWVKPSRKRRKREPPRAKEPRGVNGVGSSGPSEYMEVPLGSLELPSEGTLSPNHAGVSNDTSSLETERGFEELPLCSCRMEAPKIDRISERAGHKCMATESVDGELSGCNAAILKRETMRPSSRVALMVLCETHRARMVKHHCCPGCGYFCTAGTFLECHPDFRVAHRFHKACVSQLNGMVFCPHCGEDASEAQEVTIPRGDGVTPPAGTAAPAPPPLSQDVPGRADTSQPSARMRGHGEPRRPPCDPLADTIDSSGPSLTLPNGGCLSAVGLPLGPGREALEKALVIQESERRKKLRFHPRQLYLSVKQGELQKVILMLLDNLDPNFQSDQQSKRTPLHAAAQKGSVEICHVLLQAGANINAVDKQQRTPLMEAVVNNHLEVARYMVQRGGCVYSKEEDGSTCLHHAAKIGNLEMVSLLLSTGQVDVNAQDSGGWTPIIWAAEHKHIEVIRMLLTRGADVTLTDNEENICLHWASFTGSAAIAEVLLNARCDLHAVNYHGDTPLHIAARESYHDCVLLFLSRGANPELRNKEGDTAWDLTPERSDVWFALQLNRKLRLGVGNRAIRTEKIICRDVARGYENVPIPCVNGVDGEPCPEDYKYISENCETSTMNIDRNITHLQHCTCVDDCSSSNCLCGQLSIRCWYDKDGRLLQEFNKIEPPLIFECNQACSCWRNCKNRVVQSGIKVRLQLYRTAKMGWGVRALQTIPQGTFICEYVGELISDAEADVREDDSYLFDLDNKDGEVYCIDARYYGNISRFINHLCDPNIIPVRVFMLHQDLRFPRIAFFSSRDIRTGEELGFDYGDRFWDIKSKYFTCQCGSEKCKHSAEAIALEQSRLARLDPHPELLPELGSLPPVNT
smiles,measurement,setting,value
COc1cc2nc(N3CCCN(C)CC3)nc(NC3CCN(Cc4ccccc4)CC3)c2cc1OC [Compound 1],selectivity for GLP over G9a,[1],3–5 fold
"COc1cc2nc(N3CCOCC3)nc(NC3CCN(C)CC3)c2cc1OC [Compound 4, 6,7-Dimethoxy-N-(1-methylpiperidin-4-yl)-2-morpholinoquinazolin-4-amine]",inhibition of 29 methyltransferases,[2]; compound at 10 μM,did not inhibit
"COc1cc2nc(N3CCCN(C)CC3)nc(NC3CCN(C)CC3)c2cc1OC [Compound 15, 6,7-Dimethoxy-2-(4-methyl-1,4-diazepan-1-yl)-N-(1-methylpiperidin-4-yl)quinazolin-4-amine]",potency increase for G9a compared with 14,[3],21 fold
"CCCCCCNc1nc(NC2CCN(C)CC2)c2cc(OC)c(OC)cc2n1 [Compound 18, N^2-Hexyl-6,7-dimethoxy-N^4-(1-methylpiperidin-4-yl)quinazoline-2,4-diamine]",inhibition of 29 methyltransferases,[2]; compound at 1 μM,did not inhibit
